In one test the target is Src^FL K445C (Homo sapiens, UniProt P12931, K445C). Put plainly: Isotope-coded maleimide labeling and mass spectrometry. To be noted: 5 μM inhibitor. The essentials:
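Purified SrcFL K445C was diluted to 800 nM in HEPES pH 7.6 buffer with 5% glycerol and 0.02% DDM. It was incubated with 5 μM test compound at 25 °C for 30 min, then labelled with 1 mM heavy or light N-ethyl maleimide at 25 °C for 30 min. The reaction was quenched with 10 mM DTT. Heavy and light reactions were mixed, and protein was precipitated with deoxycholate/TCA on ice before mass spectrometry.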

Another test concerns the target Hck^3D WT (Homo sapiens, UniProt P08631). Briefly: Inhibitor IC50 determination, fluorescent SFK peptide kinase assay. It counts as biochemical. To be noted: 1 mM ATP. The essentials: (§1)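 Kinase concentrations were set in the linear range by prior titration: Src3D WT or V284C at 7.5 nM, Hck3D WT or V284C at 5 nM. Kinase was incubated 30 min with test compound (30 μM top, 3-fold serial dilutions, 10 points) and 1 mM ATP in HEPES pH 7.5 buffer with MgCl2, EGTA, BSA, vanadate and BME. Then 20 μM pyrene-labelled SFK peptide was added for 2 h. Fluorescence was read at ex 344/em 405 nm, in triplicate.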

For test [1], the system named is Src^GFP V284C-expressing SYFs. Put plainly: Membrane blebbing microscopy. Particulars: for membrane blebbing: 15 min treatment, 3 μM 2 or 10 μM 3 (1, 3 or 10 μM 3 for dose dependence). It counts as cell-based, murine. The essentials:
(§2)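 SYF cells were seeded on glass slides at 2×10^4 and transfected 24 h later with turbofectin (3:1 μL:μg DNA). At 24 h post-transfection, cells were exposed to test compound for 15 min; where indicated, 10 μM ROCK inhibitor was given for 2 h beforehand. Cells were PBS-washed, fixed in 4% paraformaldehyde for 15 min, and stained with NucBlue and Alexa647-wheat-germ agglutinin for 15 min. The fraction of cells showing blebs was scored.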

Another test deals with Src^3D V284C (Homo sapiens, UniProt P12931, V284C). Briefly: Inhibitor IC50 determination, fluorescent SFK peptide kinase assay. Particulars: 1 mM ATP. It counts as biochemical. The essentials:
as §1

The subject of test [2] is Fyn^myr V284C-expressing SYFs. Briefly: Membrane blebbing microscopy. It counts as cell-based, murine. To be noted: 10 μM 3, 15 min. Put shortly: as §2
For a further test, the target named is Src^3D WT (Homo sapiens, UniProt P12931). Briefly: Inhibitor IC50 determination, fluorescent SFK peptide kinase assay. It counts as biochemical. To be noted: 1 mM ATP. Put shortly: as §1
Test [3] concerns SYFs expressing Src^GFP WT. Briefly: Membrane blebbing microscopy. It counts as cell-based, murine. To be noted: 10 μM 3, 15 min; Src^GFP WT resistant to probes.
The target of the next test is Src^FLAG V284C (Homo sapiens, UniProt P12931, V284C). Briefly: SH3 domain pulldown assay with inhibitor-treated cells. It counts as cell-based. To be noted: HEK293 cells treated with 10 μM probe for 2 h; immobilized SH3 domain ligand. The essentials:
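HEK293T cells expressing SrcFLAG V284C were treated with 10 μM test compound for 2 h. They were then PBS-washed and lysed for 20 min on ice in modified RIPA (pH 7.8, 1% IGEPAL, protease/phosphatase inhibitors, 10 μM compound). Lysates were cleared at 17,000x g, 4 °C, then incubated with SNAP-immobilized SH3 ligand resin, rotating at room temperature for 1 h. Retained Src was quantified by anti-FLAG blotting, n=3.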

Test [4] concerns Src^GFP G2A/V284C-expressing SYFs. Put plainly: Membrane blebbing microscopy. It counts as cell-based, murine. Particulars: 10 μM 3, 15 min; non-myristoylatable Src. The essentials:
as §2

Test [5] has as its system kinases in lysates of HEK293T cells expressing Hck^FLAG V284C. Put plainly: Kinobead kinome profiling of CystIMATIK probes. It counts as binding, human. To be noted: 10 μM probe vs DMSO, ~220 kinases enriched.

SMILES strings stand for the structures.

Chain of Hck^3D WT (P08631 81-526): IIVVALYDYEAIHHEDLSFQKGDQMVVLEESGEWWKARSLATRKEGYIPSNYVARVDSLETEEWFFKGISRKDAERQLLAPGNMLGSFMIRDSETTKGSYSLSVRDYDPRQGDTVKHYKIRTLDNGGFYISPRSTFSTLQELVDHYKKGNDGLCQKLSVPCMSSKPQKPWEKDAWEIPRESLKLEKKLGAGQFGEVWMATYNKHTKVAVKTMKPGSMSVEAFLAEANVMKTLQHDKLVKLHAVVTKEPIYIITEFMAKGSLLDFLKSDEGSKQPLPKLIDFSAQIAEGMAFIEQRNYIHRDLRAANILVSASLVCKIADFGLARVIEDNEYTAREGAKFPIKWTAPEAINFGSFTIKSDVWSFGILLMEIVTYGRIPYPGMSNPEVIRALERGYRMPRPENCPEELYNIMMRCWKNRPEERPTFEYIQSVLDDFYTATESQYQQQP

Regarding `Cc1ccc(NC(=O)c2cccc(C(F)(F)F)c2)cc1C#Cc1nn(C2CCCC2)c2ncnc(N)c12` [compound 6, N-(3-((4-amino-1-cyclopentyl-1H-pyrazolo[3,4-d]pyrimidin-3-yl)ethynyl)-4-methylphenyl)-3-(trifluoromethyl)benzamide], on Src^FL K445C (control peptide), the “maleimide labeling of control cysteine residue, 6 complex vs 5 complex” value is “no change in labeling”. Further, the “K445C maleimide labeling, open (6) compared to closed (5) conformation” value on Src^FL K445C (αF peptide, ratio 6 complex vs 5 complex) is ~ 5 fold.
In the case of `CNC(=O)C(C#N)=Cc1c(C#Cc2cc(NC(=O)c3cccc(C(F)(F)F)c3)ccc2C)c2cncnc2n1CCOC` [compound 3, (E)- and (Z)-N-(3-((6-(2-cyano-3-(methylamino)-3-oxoprop-1-en-1-yl)-7-(2-methoxyethyl)-7H-pyrrolo[2,3-d]pyrimidin-5-yl)ethynyl)-4-methylphenyl)-3-(trifluoromethyl)benzamide], the “inhibition of WT Hck (IC50, Figure 4C)” value against Hck^3D WT is listed as “minimal inhibition”. The membrane blebbing result is “induction of blebbing” in test [1], “marked increase in blebbing” in test [2], “did not significantly increase membrane blebs” in test [3] and “did not produce blebbing” in test [4]. Besides, at Src^3D V284C, the “inhibition of Src V284C (IC50, Figure 4C)” value (“inhibition of Src V284C” for short) was “potently inhibited”. Moreover, the “inhibition of WT Src (IC50, Figure 4C)” value against Src^3D WT is recorded as “minimal inhibition”. Also, the “SH3 domain accessibility (retained Src in SH3 pulldown)” value at Src^FLAG V284C was “greatly increased”.
As to `COCCn1c(/C=C(/C#N)C(=O)NC(C)C)c(-c2ccc(Cl)cc2)c2c(N)ncnc21` [compound 1, (E)- & (Z)-3-(4-Amino-5-(4-chlorophenyl)-7-(2-methoxyethyl)-7H-pyrrolo[2,3-d]pyrimidin-6-yl)-2-cyano-N-isopropylacrylamide], the “inhibition of WT Hck (IC50, Figure 4C)” value on Hck^3D WT is “insensitive”. For the same compound, in [5], the “kinases depleted from Kinobead matrix (selectivity)” value is recorded as “Hck^FLAG V284C was the only kinase among the ~220 enriched that was depleted”. Besides, the “inhibition of Src V284C” value on Src^3D V284C is reported as “potently inhibited”. For the same compound, the “inhibition of WT Src (IC50, Figure 4C)” value against Src^3D WT is reported as “insensitive”.
On to `COCCn1c(/C=C(/C#N)C(=O)NC(C)C)c(-c2ccc(Oc3ccccc3)cc2)c2c(N)ncnc21` [compound 2, (E)- & (Z)-3-(4-Amino-7-(2-methoxyethyl)-5-(4-phenoxyphenyl)-7H-pyrrolo[2,3-d]pyrimidin-6-yl)-2-cyano-N-isopropylacrylamide], for which, on Hck^3D WT, the “inhibition of WT Hck (IC50, Figure 4C)” value is “minimal inhibition”. For the same compound, in test [1] (3 μM 2 for 15 min, then 10 μM 3 for 15 min), the “membrane blebbing after pre-treatment with 2 prior to addition of 3” value is on record as “levels of blebbing comparable to cells treated with DMSO or 2 alone”. Further, the membrane blebbing entry in [1] was “minimally affected”. The “kinases depleted from Kinobead matrix (selectivity)” value in [5] is on record as “Hck^FLAG V284C was the only kinase among the ~220 enriched that was depleted”. Moreover, the “inhibition of Src V284C” value on Src^3D V284C is “potently inhibited”. Further, the “inhibition of WT Src (IC50, Figure 4C)” value on Src^3D WT is “minimal inhibition”. Moreover, the “SH3 domain accessibility (retained Src in SH3 pulldown)” value on Src^FLAG V284C is “minimal pulldown”.

For the origin of these results see publication PMC6474823 (Molecular cell, 2019).
